In ChEMBL document CHEMBL1123351, “Synthesis and pharmacological evaluation of some 6-substituted 7-methyl-1,4-dioxa-7-azaspiro[4.5]decanes as potential dopamine agonists” (1986) one finds Inhibition and ED50 data, which are given here for four compounds.

What all share (type): functional
The subject of assay [1] is Rattus norvegicus. As to the kind of experiment: Compound was tested in vivo for dopamine agonist activity in the rat rotation assay after intravenous administration at the dose 1.38 (umol/kg).
A further assay deals with Felis catus. As to the kind of experiment: Compound was tested in vivo for dopamine agonist activity in the cat cardioaccelerator nerve assay. To be noted: read-out: ID50 (the source's name). An outline of the steps: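 Cats anesthetized with pentobarbital sodium 30 mg/kg injected into the thoracic cavity. Compounds given intravenously at doses spaced 0.33 log intervals apart, with N = 3 per dose. Inhibition of cardioaccelerator nerve response measured.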

Assay [2] deals with Rattus norvegicus. In words: Compound was tested in vivo for dopamine agonist activity in the rat rotation assay after intravenous administration at dose 0.46 (umol/kg).
Assay [3] deals with Rattus norvegicus. As to the kind of experiment: Compound was tested in vivo for dopamine agonist activity in the rat rotation assay after intravenous administration at the 4.60 (umol/kg) dose.
For assay [4], the system named is Rattus norvegicus. As to the kind of experiment: Compound was tested in vivo for dopamine agonist activity in the rat rotation assay after intravenous administration at dose 3.5 (umol/kg).

The term Inhibition denotes how much of the control response was suppressed. A high value points to a strong effect. For the compound `CN1CCCC2(OCCO2)C1Cc1ccccc1` (stereo not drawn), the Inhibition in the assay on Rattus norvegicus [1] is given as 18%; in the assay on Rattus norvegicus [2], 22%; in the assay on Rattus norvegicus [3], 36%. Moreover, the ED50 with Felis catus was over 4 µmol/kg.

With `CN1CCCC2(OCCO2)C1Cc1cccc2[nH]ccc12` (stereo not drawn), the ED50 with Felis catus is 0.095 µmol/kg.

The compound `CN1CCCC2(OCCO2)C1Cc1c[nH]c2ccccc12` (stereo not drawn) yielded an Inhibition in the assay on Rattus norvegicus [4] of 32%. The ED50 in the assay on Felis catus was over 4 µmol/kg.

Turning to `CN1CCc2cccc3c2[C@H]1Cc1ccc(O)c(O)c1-3` [APOMORPHINE], in the assay on Felis catus, the ED50 was found to be 0.0348 µmol/kg.
